Here are results for 1 molecule from ChEMBL document CHEMBL4680269, “N-benzylpiperidinol derivatives as novel USP7 inhibitors: Structure-activity relationships and X-ray crystallographic studies” (Eur J Med Chem, 2020).

SMILES strings stand for the structures. Activity calls are given as the source filed them. The rule behind the calls is not given here.

The subject of test [1] is RS4-11. The test is described as follows: Induction of apoptosis in human RS4-11 cells assessed as early apoptotic cells at 1 uM incubated for 48 hrs by annexin V-FITC and PI staining based flow cytometry analysis (reference value: 1.12 %). It is filed as functional.
The test system of test [2] is RS4-11. The test can be described thus: Induction of cell cycle arrest in human RS4-11 cells assessed as G0/G1 phase at 1 uM incubated for 72 hrs by PI staining based flow cytometry analysis (reference value: 44.3 %). It is filed as functional. On the technique in general: Flow cytometry measures light scatter and fluorescence of single cells or particles in a stream.

Test [3] deals with RS4-11. The test is described as follows: Antiproliferative activity against human RS4-11 cells assessed as reduction in cell viability incubated for 3 days by cell-titer glo assay. It is filed as functional, cell-based. The note with it: RS4-11, 72 h. In outline: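 Cells seeded in 96-well plates (RS4;11 5000 cells/well; HCT-116, Huh7, K562, NB4 2000 cells/well), dosed after 24 h with a range of compound concentrations for 3 days. Viability read by CellTiter-Glo luminescence; IC50 from curve fitting.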

Test [4] has as its system RS4-11. The test is described as follows: Induction of apoptosis in human RS4-11 cells assessed as necrotic cells at 1 uM incubated for 24 hrs by annexin V-FITC and PI staining based flow cytometry analysis (reference value: 0.53 %). It is filed as functional.
For test [5], the system named is RS4-11. The test is described as follows: Induction of cell cycle arrest in human RS4-11 cells assessed as G2/M phase at 1 uM incubated for 72 hrs by PI staining based flow cytometry analysis (reference value: 21.5 %). It is filed as functional.
The subject of test [6] is RS4-11. The test can be described thus: Induction of apoptosis in human RS4-11 cells assessed as necrotic cells at 1 uM incubated for 72 hrs by annexin V-FITC and PI staining based flow cytometry analysis (reference value: 0.53 %). It counts as functional.
In test [7] the test system is RS4-11. The test can be described thus: Induction of cell cycle arrest in human RS4-11 cells assessed as G2/M phase at 1 uM incubated for 24 hrs by PI staining based flow cytometry analysis (reference value: 21.5 %). It is filed as functional.
For test [8], the system named is RS4-11. The test is described as follows: Effect on USP7 expression in human RS4-11 cells at 0.1 to 1 uM incubated for 24 hrs by Western blot analysis. It counts as functional, cell-based. The note with it: dose 0.1-1 µM. The gist of the method: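 RS4;11 cells treated for 24 h with compound at varying concentrations, reference inhibitor at 1 μM, or DMSO. USP7, DNMT1, MDM2, p53 and p21 protein levels assessed by Western blot.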

Usually IC50 stands for the point on the concentration scale where inhibition reaches its midpoint. In the case of `COC(=O)c1ccc(CN2CCC(O)(Cn3cnc4c(-c5ccc(CN)cc5)n(C)nc4c3=O)CC2)c(Cl)c1.O=C(O)C(F)(F)F.O=C(O)C(F)(F)F`, the Activity with RS4-11 [1] is 2.32%; in the test with RS4-11 [2], 46.6%; in the test with RS4-11 [4], 0.46%; in the test on RS4-11 [5], 8%; with RS4-11 [6], 0.94%; in the test on RS4-11 [7], 20.6%. For the same molecule, in the test with RS4-11 [3], the half-inhibitory concentration (IC50) amounted to 41.6 nM. The inhibition entry in the test with RS4-11 [8] was “Active”.
